Data published in publication PMC4191608 (ACS Medicinal Chemistry Letters, 2014).

How the values were obtained:
[1] = system: pooled human liver microsomes; test: EFV analogue metabolism by pooled human liver microsomes; type: in vitro ADME; conditions: 2 mg/mL HLM, 10 μM analogue, NADPH regenerating system, 60 min, uHPLC-MS/MS
Outline: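 Pooled human liver microsomes were incubated with test compound and an NADPH regenerating system. Oxidative products (monooxygenated or N-dealkylated) were profiled by uHPLC–MS/MS and assigned by m/z, retention time and fragment ions.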

CYP2B6 [2] = biological target: T1, CYP2B6 (Homo sapiens, UniProt P20813); test: Substrate depletion kinetics with CYP2B6; type: in vitro ADME
T1 sequence (P20813 1-491): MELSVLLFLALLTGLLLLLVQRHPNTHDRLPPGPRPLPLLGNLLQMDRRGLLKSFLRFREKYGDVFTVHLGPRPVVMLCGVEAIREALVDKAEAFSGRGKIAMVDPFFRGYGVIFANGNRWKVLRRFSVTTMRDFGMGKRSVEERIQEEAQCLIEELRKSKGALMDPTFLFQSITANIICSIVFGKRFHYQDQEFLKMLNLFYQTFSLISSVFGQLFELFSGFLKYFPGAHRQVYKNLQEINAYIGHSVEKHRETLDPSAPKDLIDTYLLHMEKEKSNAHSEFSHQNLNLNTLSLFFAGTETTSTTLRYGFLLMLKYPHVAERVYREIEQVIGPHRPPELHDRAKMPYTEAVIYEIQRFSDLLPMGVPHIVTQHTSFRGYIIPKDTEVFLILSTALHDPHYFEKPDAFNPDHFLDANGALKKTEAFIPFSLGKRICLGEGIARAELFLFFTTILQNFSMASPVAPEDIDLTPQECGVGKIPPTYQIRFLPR
Outline: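 cDNA-expressed CYP2B6 (insect microsomes, 10 nM) was incubated with substrate at 37 °C in 100 mM potassium phosphate. After NADPH regenerating system was added, aliquots at 0, 2, 5, 10, 20 and 30 min were quenched in equal-volume acetonitrile with fluorinated internal standard. Depletion was measured by uHPLC–MS/MS, giving Km, kdep max and Vmax. Mean ± SD, three replicate experiments in duplicate.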

CYP2B6 [3] = biological target: T1, CYP2B6; test: Inhibition of CYP2B6 bupropion hydroxylase activity; type: biochemical; conditions: 10 μM compound, 40 μM bupropion, CYP2B6 50 nM, 10 min, 37 °C
Outline: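 Enzyme was cDNA-expressed CYP2B6 in insect microsomes, incubated with bupropion and test compound in 100 mM potassium phosphate buffer. Hydroxybupropion was quantified by uHPLC–MS/MS and expressed as a percentage of a vehicle control (no test compound). Mean ± SD of three replicate experiments run in duplicate; significance was tested against vehicle.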

Metabolites detected from incubation with human liver microsomes [1]	Compound	further results
Monooxygenated metabolites	CCCC#CC1(C(F)(F)F)OC(=O)Nc2ccc(Cl)cc21 (racemic) [analogue 4, rac 6-Chloro-1,4-dihydro-4-(1-pentynyl)-4-(trifluoromethyl)-2H-3,1-benzoxazin-2-one]	fold increase in Km relative to EFV (CYP2B6 [2]): 2 fold
No metabolites	COc1ccc(C(=O)Nc2ccc(Cl)cc2C(O)(C#CC2CC2)C(F)(F)F)cc1 (racemic) [analogue 7, rac N-[4-Chloro-2-[3-cyclopropyl-1-hydroxy-1-(trifluoromethyl)-2-propynyl]phenyl]-4-methoxybenzamide]	inhibition of CYP2B6 hydroxybupropion formation (in words) (CYP2B6 [3]): unable to inhibit hydroxybupropion formation
–	O=C1Nc2ccc(Cl)cc2[C@@](C#CC2CC2)(C(F)(F)F)O1 [EFV, efavirenz, reference compound]	decrease in hydroxybupropion formation compared to vehicle control (CYP2B6 [3]): 93%
Monooxygenated metabolites	O=C1Nc2ccc(Cl)cc2[C@@](/C=C/C2CC2)(C(F)(F)F)O1 [analogue 3, (E)-Dihydroefavirenz]	fold decrease in Km between EFV and analogue (CYP2B6 [2]; relative to EFV): 2 fold
Monooxygenated metabolites	FC(F)(F)[C@@]1(C#CC2CC2)OCNc2ccc(Cl)cc21 [analogue 8, (4S)-6-Chloro-4-(2-cyclopropylethynyl)-1,4-dihydro-4-(trifluoromethyl)-2H-3,1-benzoxazine]	–
